In series [1] the test system is SH-SY5Y. Nature of the series: Cytotoxicity against human SH-SY5Y cells assessed as cell viability after 48 hrs by alamar blue assay. Type of series: functional, cell-based. In a few lines:
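SH-SY5Y cells grown in DMEM/F12 (1:1) with L-glutamine, 10% heat-inactivated FBS, 100 units/mL penicillin and 0.1 mg/mL streptomycin, pH 7.4. Seeded at 5 10^3 cells/well and exposed to the sterols (DMSO stocks) for 48 h. Alamar Blue read-out. IC50 is the concentration inhibiting 50% of growth, mean of at least three separate experiments.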
(In general: Resazurin is reduced to fluorescent resorufin, in cell work by metabolically active cells.)

The test system of series [2] is HT-29. Nature of the series: Selectivity index, ratio of IC50 for human ARPE19 cells to IC50 for human HT-29 cells. It counts as functional.
Series [3] has as its system HT-29. The series can be described thus: Cytotoxicity against human HT-29 cells assessed as cell viability after 48 hrs by alamar blue assay. It counts as functional, cell-based. The settings on record: for pIC50: HT-29, 48 h. In a few lines: (§1)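 Alamar Blue viability assay on the human cell line named (origins given: HT-29 colorectal adenocarcinoma, HepG2 hepatocellular carcinoma, LAMA-84 myeloid leukemia, A549 lung adenocarcinoma, PC3 prostate metastasis, MCF-7 breast adenocarcinoma, ARPE-19 retinal pigment epithelium, BJ skin fibroblast). Exposure was 48 h. Sterol stocks were made in DMSO. IC50 is the concentration inhibiting 50% of cellular growth, given as the mean of at least three separate experiments.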

Series [4] has as its system LAMA-84. The series can be described thus: Cytotoxicity against human LAMA-84 cells assessed as cell viability after 48 hrs by alamar blue assay. It counts as functional, cell-based. Conditions: for pIC50: LAMA-84, 48 h. The essentials: as §1
Series [5] relates to MCF7. The series can be described thus: Cytotoxicity against human MCF7 cells assessed as cell viability after 48 hrs by alamar blue assay. The settings on record: for pIC50: MCF7, 48 h. It counts as functional, cell-based. The essentials:
as §1

Series [6] relates to HepG2. The series can be described thus: Cytotoxicity against human HepG2 cells assessed as cell viability after 48 hrs by alamar blue assay. Type of series: functional, cell-based. The settings on record: for pIC50: HepG2, 48 h. In a few lines:
as §1

For series [7], the system named is A549. Nature of the series: Cytotoxicity against human A549 cells assessed as cell viability after 48 hrs by alamar blue assay. It counts as functional, cell-based. The settings on record: for pIC50: A549, 48 h. The essentials: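 Alamar Blue viability assay on the human cell line named (origins given: HT-29 colorectal adenocarcinoma, HepG2 hepatocellular carcinoma, LAMA-84 myeloid leukemia, A549 lung adenocarcinoma, PC3 prostate metastasis, MCF-7 breast adenocarcinoma, ARPE-19 retinal pigment epithelium, BJ skin fibroblast). Exposure was 48 h. Sterol stocks were made in DMSO.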

For series [8], the system named is PC-3. Nature of the series: Cytotoxicity against human PC3 cells assessed as cell viability after 48 hrs by alamar blue assay. Type of series: functional, cell-based. The settings on record: for pIC50: PC-3, 48 h. The essentials: as §1
Series [9] in a line: Cytotoxicity against human ARPE19 cells assessed as cell viability after 48 hrs by alamar blue assay. It counts as cell-based, ARPE-19. The settings on record: for pIC50: Homo sapiens, ARPE-19, 48 h; for Activity: human, arpe-19, 48 h. The essentials:
as §1

The test system of series [10] is BJ. Nature of the series: Cytotoxicity against human BJ cells assessed as cell viability after 48 hrs by alamar blue assay. Type of series: cell-based. The settings on record: for pIC50: Homo sapiens, BJ; for Activity: human, bj. The essentials:
as §1

The test system of series [11] is HT-29. The series can be described thus: Cytotoxicity against human HT-29 cells assessed as inhibition of cell growth after 96 hrs by alamar blue assay. It counts as functional, cell-based. The settings on record: HT-29, 96 h. In a few lines:
(§2)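 HT-29 and ARPE-19 cells exposed for 96 h. ARPE-19 seeded at 5 10^3 cells/well for this period. Sterol stocks in DMSO. Viability by Alamar Blue. IC50 is the concentration inhibiting 50% of cellular growth, mean of at least three separate experiments.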

Series [12] is described as follows: Cytotoxicity against human ARPE19 cells assessed as inhibition of cell growth after 96 hrs by alamar blue assay. Conditions: ARPE-19, 96 h. Type of series: cell-based. The essentials: as §2

SMILES strings stand for the structures. pIC50: −log10 of the molar value.

In general, pIC50 refers to −log10 of the IC50, conventionally taken in molar units. For the compound `CC(C)CCC[C@@H](C)[C@H]1CC[C@H]2[C@@H]3[C@@H](O)C=C4C[C@@H](O)CC[C@]4(C)[C@H]3CC[C@]12C`, the pIC50 in series [1] was 4.79. Moreover, the “Ratio IC50” value in [2] is listed as 3.13.

As to `CC(C)CCC[C@@H](C)[C@H]1CC[C@H]2[C@@H]3C[C@@H](O)[C@@]4(O)C[C@@H](O)CC[C@]4(C)[C@H]3CC[C@]12C` [CHOLESTAN-3beta,5alpha,6beta-TRIOL], the pIC50 in series [1] was 4.76. Besides, the “Ratio IC50” value in series [2] is given as 1.48.

For `CC(C)CCC[C@@H](C)[C@H]1CC[C@H]2[C@@H]3[C@@H](O)[C@@H](O)[C@@]4(O)C[C@@H](O)CC[C@]4(C)[C@H]3CC[C@]12C`, the inhibition entry in series [3], in [4], in [5], in [1], in [6] and in series [7] was “Dose-dependent effect” each time. In addition, the inhibition entry in series [8] is “Dose-dependent effect”. The negative logarithm of the IC50 (pIC50) is 4.86 in series [3]; 5.29 in [4]; 4.88 in series [5]; 4.69 in [1]; 4.86 in series [6]; 4.76 in [7]. The pIC50 is 4.76 in series [8], 4.67 in series [9] and 4.71 in series [10]. Besides, the Activity result in [9] and in series [10] was “Non-toxic” in each case. Besides, the “Ratio IC50” value in [2] worked out at 1.54.

On to `CC(=O)O[C@H]1CC[C@@]2(C)C(=C[C@H](O)[C@H]3[C@@H]4CC[C@H]([C@H](C)CCCC(C)C)[C@@]4(C)CC[C@@H]32)C1`, for which the pIC50 in series [9] is 4.33; in series [11], 4.91; in series [12], 4.63. For the same compound, the “Ratio IC50” value in series [2] is recorded as 1.58.

Regarding `CC(=O)N[C@@H]1C[C@H]2[C@@H]3CC[C@H]([C@H](C)CCCC(C)C)[C@@]3(C)CC[C@@H]2[C@@]2(C)CC[C@H](O)C[C@]12O`, the negative logarithm of the IC50 (pIC50) is 4.84 in [3]; 4.94 in series [6]; 4.84 in series [7]; 4.72 in [8]; 4.72 in series [9]. Also, the “Ratio IC50” value in series [2] amounted to 1.31.

Regarding `CC(=O)O[C@H]1CC[C@]2(C)[C@H]3CC[C@]4(C)[C@@H]([C@H](C)CCCC(C)C)CC[C@H]4[C@@H]3[C@@H](O)[C@@H](O)[C@@]2(O)C1`, the negative logarithm of the IC50 (pIC50) in series [3] was 4.73; in series [9], 4.52; in series [11], 4.83; in series [12] it was 4.62. In [2], the “Ratio IC50” value is 1.62.

In the case of `CC(=O)O[C@H]1[C@@H](O)CC[C@]2(C)[C@H]3CC[C@]4(C)[C@@H]([C@H](C)CCCC(C)C)CC[C@H]4[C@@H]3CC[C@@]12O`, the pIC50 is 4.82 in [3], 4.43 in [9], 4.73 in series [11] and 4.65 in [12]. In addition, in series [2], the “Ratio IC50” value was 2.46.

Turning to `CC(=O)O[C@H]1CC[C@]2(C)[C@H]3CC[C@]4(C)[C@@H]([C@H](C)CCCC(C)C)CC[C@H]4[C@@H]3[C@@H](OC(C)=O)[C@@H](O)[C@@]2(O)C1`, the pIC50 is 4.70 in series [3], 4.54 in [9], 4.78 in [11] and 4.71 in series [12]. The “Ratio IC50” value in series [2] was found to be 1.44.

For the compound `CO[C@@H]1C[C@H]2[C@@H]3CC[C@H]([C@H](C)CCCC(C)C)[C@@]3(C)CC[C@@H]2[C@@]2(C)CC[C@H](O)C[C@]12O`, the pIC50 is 5.00 in series [3]; 5.37 in series [4]; 4.88 in [6]; 4.76 in [8]; 4.59 in series [9]; 4.76 in series [10]. Also, the “Ratio IC50” value in series [2] is given as 2.58.

Take `CC(C)CCC[C@@H](C)[C@H]1CC[C@H]2[C@@H]3C[C@@H](O)[C@@]4(O)[C@@H](O)[C@@H](O)CC[C@]4(C)[C@H]3CC[C@]12C`: the inhibition entry in [3], in series [4], in series [5], in series [1], in series [6] and in series [7] was “Dose-dependent effect” throughout. Also, the inhibition result in [8] was “Dose-dependent effect”. Further, the pIC50 is 5.04 in series [3]; 5.29 in series [4]; 4.84 in series [5]; 4.84 in series [1]; 4.90 in series [6]; 4.77 in series [8]. In addition, the pIC50 in [9] was 4.69; in [10], 4.75. Moreover, the Activity result in series [9] and in series [10] was “Non-toxic” throughout. For the same compound, the “Ratio IC50” value in series [2] is 2.24.

For `CC(=O)O[C@@H]1[C@H]2[C@@H]3CC[C@H]([C@H](C)CCCC(C)C)[C@@]3(C)CC[C@@H]2[C@@]2(C)CC[C@H](O)C[C@]2(O)[C@@H]1OC(C)=O`, the inhibition result in [3], in series [4], in series [5], in series [1], in series [6] and in series [7] was “Dose-dependent effect” each time. Also, the inhibition entry in series [8] is “Dose-dependent effect”. For the same compound, the pIC50 in [3] was 4.88; in [4], 5.19; in series [5], 4.88; in series [1], 4.86; in series [6], 4.93; in series [7], 4.86. Further, the pIC50 was 4.99 in [8], 4.95 in series [9], 4.99 in [10] and 4.83 in [11]. For the same compound, the Activity entry in series [9] and in [10] was “Toxic” throughout. In addition, in series [2], the “Ratio IC50” value is reported as 0.85.

With `CC(C)CCC[C@@H](C)[C@H]1CC[C@H]2[C@@H]3C/C(=N\O)[C@@]4(O)C[C@@H](O)CC[C@]4(C)[C@H]3CC[C@]12C`, the pIC50 is 4.92 in [3]; 4.77 in series [1]; 4.88 in series [6]; 4.82 in series [7]; 4.82 in series [8]; 4.63 in series [9]. Moreover, the pIC50 in series [10] is 4.77. For the same compound, the “Ratio IC50” value in series [2] was found to be 1.99.

For the compound `CC(=O)O[C@H]1CC[C@]2(C)[C@H]3CC[C@]4(C)[C@@H]([C@H](C)CCCC(C)C)CC[C@H]4[C@@H]3C[C@@H](OC(C)=O)[C@@]2(O)C1`, the pIC50 in series [3] was 4.37; in series [9] it was 4.19; in series [11], 4.60; in [12] it was 4.45. In addition, the “Ratio IC50” value in [2] is given as 1.49.

For the compound `CC(=O)O[C@@H]1C[C@H]2[C@@H]3CC[C@H]([C@H](C)CCCC(C)C)[C@@]3(C)CC[C@@H]2[C@@]2(C)CC[C@H](O)C[C@]12O`, the pIC50 in series [3] was 5.17; in [4], 5.41; in series [5], 4.96; in series [1], 4.91; in [6], 4.92; in series [7], 4.88. The pIC50 was 4.88 in [8], 4.75 in [9], 4.87 in [10] and 5.18 in [11]. Also, the “Ratio IC50” value in series [2] amounted to 2.58.

Take `CC(C)CCC[C@@H](C)[C@H]1CC[C@H]2[C@@H]3CC[C@@]4(O)[C@@H](O)[C@@H](O)CC[C@]4(C)[C@H]3CC[C@]12C`: the pIC50 was 4.47 in series [3], 4.46 in series [6], 4.50 in [7] and 4.45 in [8].

`COc1cccc2c1C(=O)c1c(O)c3c(c(O)c1C2=O)C[C@@](O)(C(=O)CO)C[C@@H]3O[C@H]1C[C@H](N)[C@H](O)[C@H](C)O1` [DOXORUBICIN]: the pIC50 in series [1] was 6.30.

For `CC(=O)O[C@H]1CC[C@]2(C)[C@H]3CC[C@]4(C)[C@@H]([C@H](C)CCCC(C)C)CC[C@H]4[C@@H]3C[C@@H](O)[C@@]2(O)C1`, the results for the negative-log IC50 (pIC50) in series [9] and in series [12] were under 4.22 and 4.28, respectively. For the same compound, the “Ratio IC50” value in series [2] is listed as over 3.09.

Values taken from ChEMBL document CHEMBL1821637, “Selective cytotoxicity of oxysterols through structural modulation on rings A and B. Synthesis, in vitro evaluation, and SAR” (J Med Chem, 2011).
